# Laboratory results reported in ChEMBL document CHEMBL4513216, “Probing the Open Global Health Chemical Diversity Library for Multistage-Active Starting Points for Next-Generation Antimalarials” (ACS Infect Dis, 2020).
# Test: Toxicity liver stage against HepG2, at 10uM
# Type: cell-based
# Design: test concentration 10 uM, cell line HepG2-A16-CD81EGFP
# Conditions: human, HepG2-A16-CD81EGFP cells; read-out: INHIBITION
# Outline: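 Uninfected HepG2-A16-CD81EGFP cells, 3 × 10^3 per well, 1536-well, plated on prespotted compound at 10 μM final, parasite-free screening media added to match infected plates; puromycin 10 μM positive, DMSO 0.5% negative; run in parallel with 48 h PbLuc assay at 37 °C, 5% CO2; viability by CellTiter-Glo luminescence, normalized to controls.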
row,SMILES,cytotoxicity at 10 µM [%]
1,CCc1nnc(C2Cc3ccccc3CN2Cc2nc(C)no2)o1 (stereo not given),-7.78
2,O=C(CO)N1CCc2onc(Cn3cccn3)c2C1,0.436
3,Cc1cc(NCCCc2c(C)noc2C)nc(N)n1,12
4,CN(C)C(=O)CN1CCC2(CCCN(Cc3cccn3C)C2)C1=O (stereo not given),11.3
5,COc1ccc(N2CCN(C(=O)Cn3nccc3C)CC2(C)C)cc1,6.68
6,CC(=O)N1CCN(C(=O)Nc2cnc3c(cnn3C(C)C)c2)CC1,-0.192
7,CN(Cc1ccc(Br)c2cccnc12)S(C)(=O)=O,2.92
8,c1ccc(CN2CCCC(CNc3ncnc4c3CCNCC4)C2)cc1 (stereo not given),-9.89
9,CC(C)CC(NC(=O)CSCC(N)=O)c1cccs1 (stereo not given),-0.431
10,CCn1cnnc1C1CCN(C(=O)c2ccnc(N(C)C)c2)CC1,8.2
11,COc1ccc(CN2CC[C@H](NC(C)=O)[C@@H](O)CC2)c(OC)c1,-7.49
12,Cc1csc(N2CCCN(C(=O)c3occc3C)CC2)n1,-13.8
13,COC1CN(C(=O)NC2CCCC2)CCC(=O)N(C)c2ccccc21 (stereo not given),-9.35
14,CC(Cn1cncn1)NC1CCN(Cc2cccc(O)c2)CC1 (stereo not given),2.64
15,CC(CN1CCCCCC1)NCc1nncn1C1CCCCC1 (stereo not given),-5.59
16,O=C(c1cc2cccc(F)c2[nH]1)N1C[C@@H](O)[C@H](N2CCOCC2)C1,0.0453
17,CC(C(=O)NCc1ccnc(N(C)C)c1)n1cccn1 (stereo not given),-13.8
18,CS(=O)(=O)NCc1nnc2n1CCN(Cc1cccs1)C2,-1.57
19,O=S(=O)(Nc1cnn(C2CCOCC2)c1)c1ccc(Br)cc1,5.05
20,CCC(=O)N1CCC2(COCc3c(C)nc(NCc4ccco4)nc32)C1 (stereo not given),1.75
21,CCN1CCN(C(=O)NCc2cc[nH]n2)CC1,-12.7
22,c1cnnc(N2CCCC2CNCc2cc[nH]n2)c1 (stereo not given),-0.807

row,SMILES,cytotoxicity at 10 µM [%]
1,Cn1nc(Cn2cccn2)c2c1CN(Cc1ccsc1)C2,-148
2,c1ccc(-n2ccc(CNCC3CCCN3c3cccnn3)n2)cc1 (stereo not given),-10.2
3,COCCc1noc(CN(C)c2nc(C)cc(C)n2)n1,0.801
4,COCC(O)CN(C)C(=O)NCc1ccc(S(C)(=O)=O)cc1 (stereo not given),1.72
5,CC(C)(C)n1ncc2c1NC(=O)CC2c1ccc(C#N)cc1 (stereo not given),-1.26
6,CN(CC1(C)COC1)C(=O)c1cc(-c2cnn(C)c2)nc2ccccc12,0.89
7,O=C(C1CCCC1)N1CCCC(c2cccc(-n3ccnc3)n2)C1 (stereo not given),-5.52
8,CN(Cc1ncc[nH]1)CC1CCOc2ccccc2C1 (stereo not given),-1.93
9,CC(=O)N1CC[C@H]2OCC[C@@H](C(=O)NCc3ccco3)[C@@H]2C1,-77.4
10,O=C(Cc1ccsc1)N1CCCC(c2cc(C(F)F)n3ncnc3n2)C1 (stereo not given),-20.7
11,O=C(c1ccc(Cl)cc1)N1CCc2nc(C(=O)N3CCCC3)sc2CC1,8.04
12,Cc1nc2c(c(N3CCC(CCn4cccn4)CC3)n1)CCNCC2,4.3
13,Cc1cc(CN2C[C@@H]3CC[C@H]2CN(Cc2[nH]cnc2C)C3)on1,-2.34
14,Cc1ccn(-c2ccnc(N3CCSCC3)n2)n1,9.87
15,CC(C)(C)CC(=O)Nc1cnn(-c2ccccc2S(C)(=O)=O)c1,3.69
16,Cc1ccc(-c2cc(C(=O)N(C)Cc3noc4c3CCCC4)[nH]n2)s1,-1.03
17,COc1ccc(C2=CCN(C(=O)CN(C)CC(N)=O)CC2)cc1,-9.19
18,CCn1nc(CC(C)C)cc1C(=O)NCCn1cccc1,-5.94
19,CN(C)S(=O)(=O)N(C)C(c1cccc(F)c1)c1ccccn1 (stereo not given),3.22
20,CC(=O)Nc1ccc(CC(=O)N2CC(S(=O)(=O)C3CCCCC3)C2)cc1,-12.8
21,O=C(NCCN1CCCCC1)c1nc(-c2ccc3cc[nH]c3c2)no1,-8.54
22,Cc1ccc2nc(-c3nc4c([nH]3)CCCNC4=O)cn2c1,4.42

row,SMILES,cytotoxicity at 10 µM [%]
1,CN1CCN(C2CCN(CC(O)c3ccccc3F)CC2)C1=O (stereo not given),-0.275
2,Cc1ncccc1CNCC1COC2(CCCCC2)O1 (stereo not given),-149
3,CCc1nnsc1C(=O)NCCc1nnc2n1CCC2,3.16
4,O=C1N(CC2CC2)C(c2c[nH]nc2-c2cccnc2)NC12CCCC2 (stereo not given),-2.16
5,CC(C)CC(NC(=O)Nc1ccc(F)c(Cl)c1)C(=O)O (stereo not given),8.19
6,Cc1ncc2c(n1)C1(CCN(C(=O)C(C)C)CC1)OCC2,5.49
7,CC(C)(C)CC(=O)NCCn1ccc(-c2ccncc2)n1,-3.4
8,CCC(CO)NC(=O)Nc1ccc(OCC(F)(F)F)c(C)c1 (stereo not given),10.9
9,N#Cc1cc(NC(=O)c2ccccn2)ccc1N1CCC(O)CC1,0.73
10,O=S(=O)(Nc1ccc(Oc2ccc3c(c2)OCO3)cc1)N1CCCCC1,-29.3
11,CS(=O)(=O)NCCN(CCCO)C1CCc2ccccc21 (stereo not given),3.09
12,COc1cc2c(c(OC)c1OC)CCN(CCn1nc(C)cc1C)CC2,12.9
13,CC(NC(=O)c1cnccn1)c1nnc2ccccn12 (stereo not given),5.1
14,O=C(O)COc1ccccc1CN1CCCC1c1cnccn1 (stereo not given),22
15,CN1C[C@@H](C(=O)NCC(F)(F)F)[C@@]2(CCc3ccccc3C(=O)N2)C1,6.22
16,Cc1ccc(C(=O)CN(C2=NCCCCC2)c2ccccc2)cc1,17.7
17,CCc1cnc(NCC(c2ccncc2)N2CCOCC2)nc1 (stereo not given),8.71
18,CCN1Cc2cc(F)ccc2N(C(=O)C2CCC2)CCC1=O,-41.2
19,COCC1CC2(CCN(C(=O)c3occc3C)CC2)CO1 (stereo not given),0.982
20,CCC(C)Oc1cc(C(=O)N(c2cccnc2)C(C)C)ccn1 (stereo not given),8.77
21,CCc1nc2n(n1)CC(NCc1ccnc(-c3ccccc3)n1)CC2 (stereo not given),-8.3
22,COc1ccc2c(ccn2CCC(=O)NCCCC(=O)O)c1,5.7

row,SMILES,cytotoxicity at 10 µM [%]
1,O=C(NCCN1CCCCC1)c1nc(-c2cccc3[nH]ccc23)no1,0.142
2,COCC(=O)N1CCC(c2cc3nc(C)cc(C(F)(F)F)n3n2)CC1,4.49
3,COc1c(F)cc(F)cc1-c1nc2c([nH]1)CCNC2,3.94
4,Cc1nc(CN(CCS(C)(=O)=O)C(C)(C)C)no1,-1.86
5,Cn1ccnc1CN1CCc2ncnc(N3CCCC3)c2CC1,-142
6,CS(=O)(=O)N1CC2(CCN(c3nccs3)CC2)c2ccccc21,0.933
7,CN(Cc1nnc(C2CC2)n1C)C1CCN(Cc2ccccc2F)C1 (stereo not given),-15.1
8,CNc1ncc(-c2ccnn2C2CCN(C(C)=O)CC2)cn1,0.581
9,CCC(C)Nc1ccc(-c2nc(-c3cccc(OC)c3OC)no2)cn1 (stereo not given),24.8
10,CCC(CO)N(Cc1cccs1)C(=O)Cc1ccncc1 (stereo not given),-9.67
11,CN1[C@@H]2CC[C@H]1CN(C(=O)c1nnc3n1CCCC3)CC2,-10.6
12,O=C(NCCCN1CCOCC1)c1cc(-c2ccco2)[nH]n1,-15.4
13,CCc1cc(=O)n(CC(=O)N2CCC(C)CC2)c(-c2ccccc2)n1,10.8
14,Oc1ccccc1-c1cc(-c2nc(C3CC3)n[nH]2)[nH]n1,0.45
15,Cn1cc(CN2CC[C@@H]3[C@@H](CCC(=O)N3CCC3=CCCCC3)C2)cn1,-8.68
16,Cn1cc(CN2CC[C@@H]3[C@@H]2CCN3C(=O)c2cccc(F)c2)cn1,-66.4
17,O=C(C1CCCC1)N1C[C@@H]2CCN(c3cccnc3)C[C@@H]2C1,-78.4
18,Cc1nc(CO[C@@H]2CN(Cc3ccsc3)[C@@H]3COC[C@@H]32)cs1,3.04
19,Cc1noc(CN(C)CC2(O)CCCN(CCC3CCCCC3)C2=O)n1 (stereo not given),-3.73
20,CS(=O)(=O)N1CCCC(Cc2cnc(Br)cn2)C1 (stereo not given),17.3
21,OCCO[C@H]1C[C@@H](O)C12CCN(Cc1nc(C(F)(F)F)no1)CC2,0.145
22,Cc1nc(Cn2c3c(ccc2=O)CCN(CC2CC2)CC3)cs1,1.63

row,SMILES,cytotoxicity at 10 µM [%]
1,Cc1cc(N2CCC(NC(=O)CCc3ccco3)CC2)nc(C)n1,-14.3
2,Cc1cc(C)c2[nH]c(=O)c(CN3CCCC(O)(CO)C3)cc2c1 (stereo not given),-2.25
3,Cc1ccc(OCCC(=O)N(C)CCC#N)cc1C,6.5
4,CNC(=O)CCS(=O)(=O)Cc1nnnn1-c1ccccc1,15.3
5,CC(C)CN1CCC2(Cc3ccccc3NC2=O)C1 (stereo not given),6.86
6,O=C1NC2(CCN(C(=O)Cc3ccsc3)CC2)CC1c1ccccc1 (stereo not given),-2.04
7,COCc1c(C(=O)N2CCCC(N(C)Cc3ccccc3)C2)noc1C (stereo not given),-16.8
8,CCS(=O)(=O)CC(=O)NC1CCc2nccn2C1 (stereo not given),17.1
9,CC1N(c2cnn(C)c2)C(=O)COC12CCN(c1ncccn1)CC2 (stereo not given),0.952
10,Cn1cccc1C(=O)NCc1cnc2n1CCN(C(=O)N1CCCC1)C2,-5.61
11,O=C(CO)N1CC2(CCN(c3ccccc3)C2)C1,8.98
12,c1ccc(CO[C@H]2CO[C@@]3(CCN(Cc4ccoc4)C3)C2)nc1,-15.3
13,Cc1nn(-c2ccccc2)cc1C(=O)N1CCCC(n2ccnc2)C1 (stereo not given),-14.4
14,Cc1noc(C)c1CN1C(=O)[C@@H]2CC[C@H]1CN(Cc1cccnc1N)C2,19.7
15,Cn1ccnc1CN1CCC2(CC1)COCCN(c1ncccn1)C2,11.3
16,COCCC(=O)N1CCC(C(=O)c2cc(C)cnc2N)CC1,-27.7
17,O=C(c1cnoc1)N1CCC[C@]2(C[C@H](Oc3ncccc3F)CO2)C1,-10.2
18,CSCC(=O)N1CCC(c2nccn2Cc2cscn2)CC1,-6.6
19,Cn1ncc(NCc2cccc(F)c2)c(Cl)c1=O,-7.72
20,CO[C@H]1CCN(Cc2ccccn2)[C@@H]2CN(Cc3ccco3)C[C@H]12,-7.76
21,CC(C)NC(=O)[C@H]1C[C@@H]2[C@@H](C1)OCCN2Cc1ccccn1,6.62
22,Cc1nc2sccn2c1C(=O)N1CCn2nc(C(=O)NC3CC3)cc2C1,9.63
